Measured values as given in ChEMBL document CHEMBL1140547, “Potent oxindole based human beta3 adrenergic receptor agonists” (Bioorg Med Chem Lett, 2007).

Tests used:
[1] = biological target: T1, Beta-3 adrenergic receptor (Homo sapiens, UniProt P13945); assay: Agonist activity at human beta-3 adrenergic receptor expressed in CHO cells assessed as cAMP level relative to isoproterenol; format: functional, cell-based
Method in brief: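 CHO cells expressing human β3 adrenergic receptor; agonism read out as cAMP level. Intrinsic activity taken as the compound's maximal response expressed as percentage of the maximal response to isoproterenol at […]; n = 3.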
Target sequence in this assay (P13945 whole entry, looked up): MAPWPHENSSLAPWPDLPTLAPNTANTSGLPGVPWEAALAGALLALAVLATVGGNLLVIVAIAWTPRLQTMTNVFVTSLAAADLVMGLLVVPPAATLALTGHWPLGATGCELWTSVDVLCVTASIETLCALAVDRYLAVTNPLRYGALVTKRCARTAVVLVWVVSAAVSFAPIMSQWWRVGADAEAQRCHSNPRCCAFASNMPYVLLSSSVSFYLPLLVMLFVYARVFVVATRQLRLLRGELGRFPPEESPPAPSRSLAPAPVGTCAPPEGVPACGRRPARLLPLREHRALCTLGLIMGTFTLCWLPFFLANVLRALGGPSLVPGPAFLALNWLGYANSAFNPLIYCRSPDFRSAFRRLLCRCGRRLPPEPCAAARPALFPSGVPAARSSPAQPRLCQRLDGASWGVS

[2] = biological target: T1, Beta-3 adrenergic receptor; assay: Agonist activity at human beta-3 adrenergic receptor expressed in CHO cells assessed as cAMP level; format: functional, cell-based
Method in brief: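 cAMP accumulation measured in CHO cells expressing the human β receptor. Intrinsic activity is the compound's maximal response as a percentage of the maximal isoproterenol response.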
Target sequence in this assay (P13945 whole entry): as the sequence (P13945 whole entry, looked up) above

[3] = biological target: Beta-2 adrenergic receptor (Homo sapiens, UniProt P07550); assay: Agonist activity at human beta-2 adrenergic receptor expressed in CHO cells assessed as cAMP level; format: functional, cell-based
[4] = biological target: Beta-1 adrenergic receptor (Homo sapiens, UniProt P08588); assay: Agonist activity at human beta-1 adrenergic receptor expressed in CHO cells assessed as cAMP level; format: functional, cell-based
Cardiac atrium = assay: Effect on rat atrial tachycardia assessed as increase in heart rate; format: functional
Method in brief: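 Isolated rat atria were used to score tachycardia. The value is the maximal response, or the response at a single fixed high agonist level when no maximum was reached.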

Rattus norvegicus [5] = assay: Reduction in respiratory quotient in diet induced obese Long Evans rat at 10 mg/kg, po after 20 hrs relative to control; format: functional; design: scale not given: the % may be the effect or the level left
Method in brief: (§1)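 Diet-induced obese Long Evans rats received one oral dose (1 or 10 mg/kg) or vehicle. Indirect calorimetry tracked respiratory quotient over 24 h. RQ reduction and energy expenditure increase were expressed as % versus vehicle over 20 h. Food consumption was recorded in g. Statistical significance was assessed against vehicle.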

Rattus norvegicus [6] = assay: Increase in energy expenditure in diet induced obese Long Evans rat at 10 mg/kg, po after 20 hrs relative to control; format: functional; method in brief: as §1
Rattus norvegicus [7] = assay: Effect on food consumption in diet induced obese Long Evans rat at 10 mg/kg, po; format: functional; method in brief: as §1
Rattus norvegicus [8] = assay: Reduction in respiratory quotient in diet induced obese Long Evans rat at 1 mg/kg, po after 20 hrs relative to control; format: functional; design: scale not given: the % may be the effect or the level left; method in brief: as §1
Rattus norvegicus [9] = assay: Increase in energy expenditure in diet induced obese Long Evans rat at 1 mg/kg, po after 20 hrs relative to control; format: functional; method in brief: as §1
Rattus norvegicus [10] = assay: Effect on food consumption in diet induced obese Long Evans rat at 1 mg/kg, po; format: functional; method in brief: as §1
[11] = Oral bioavailability in rat […]; format: ADME, organism-based; conditions: in vivo
[12] = biological target: Beta-3 adrenergic receptor (Rattus norvegicus, UniProt P26255); assay: Agonist activity at rat beta-3 adrenergic receptor; format: functional
[13] = Oral bioavailability in F344 rat; conditions: in vivo

Sequence of Beta-1 adrenergic receptor (P08588 whole entry): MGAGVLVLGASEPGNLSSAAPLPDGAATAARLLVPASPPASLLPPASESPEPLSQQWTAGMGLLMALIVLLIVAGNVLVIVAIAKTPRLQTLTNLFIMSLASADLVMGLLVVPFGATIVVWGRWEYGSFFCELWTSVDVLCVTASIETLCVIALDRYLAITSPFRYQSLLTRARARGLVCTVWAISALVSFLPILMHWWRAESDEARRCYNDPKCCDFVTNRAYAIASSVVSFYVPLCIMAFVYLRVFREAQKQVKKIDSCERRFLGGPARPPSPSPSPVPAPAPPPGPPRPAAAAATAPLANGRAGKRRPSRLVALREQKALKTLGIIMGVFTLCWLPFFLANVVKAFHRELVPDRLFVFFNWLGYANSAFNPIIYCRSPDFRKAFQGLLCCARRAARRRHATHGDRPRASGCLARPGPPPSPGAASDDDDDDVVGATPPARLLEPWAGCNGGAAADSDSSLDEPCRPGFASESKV
Sequence of Beta-2 adrenergic receptor (P07550 whole entry): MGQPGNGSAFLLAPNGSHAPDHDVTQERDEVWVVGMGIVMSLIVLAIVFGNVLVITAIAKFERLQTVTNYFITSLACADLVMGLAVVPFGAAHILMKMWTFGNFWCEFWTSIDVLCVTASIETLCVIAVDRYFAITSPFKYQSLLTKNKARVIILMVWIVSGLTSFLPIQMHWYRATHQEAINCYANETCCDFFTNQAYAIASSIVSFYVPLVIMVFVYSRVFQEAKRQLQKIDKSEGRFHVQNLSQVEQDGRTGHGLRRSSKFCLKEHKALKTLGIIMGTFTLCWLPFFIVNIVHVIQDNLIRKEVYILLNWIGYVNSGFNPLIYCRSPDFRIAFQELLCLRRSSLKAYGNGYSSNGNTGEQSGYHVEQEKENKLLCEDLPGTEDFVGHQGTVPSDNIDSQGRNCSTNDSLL
Sequence of Beta-3 adrenergic receptor (Rattus norvegicus, UniProt P26255) (P26255 whole entry): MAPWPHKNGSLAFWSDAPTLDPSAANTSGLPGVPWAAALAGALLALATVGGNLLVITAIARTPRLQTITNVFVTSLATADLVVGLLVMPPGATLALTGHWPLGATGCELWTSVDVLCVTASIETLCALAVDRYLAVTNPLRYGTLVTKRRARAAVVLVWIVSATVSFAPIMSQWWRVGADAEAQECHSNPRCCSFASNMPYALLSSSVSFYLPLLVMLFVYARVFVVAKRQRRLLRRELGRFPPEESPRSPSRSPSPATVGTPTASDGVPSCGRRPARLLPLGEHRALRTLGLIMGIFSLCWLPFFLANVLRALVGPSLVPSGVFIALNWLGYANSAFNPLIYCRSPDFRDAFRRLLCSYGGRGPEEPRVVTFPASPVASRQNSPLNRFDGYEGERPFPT

Structure (SMILES)	Emax [1] [%]	EC50 [2] [nM]	EC50 [3] [nM]	EC50 [4] [nM]	bioavailability [11] [%]	EC50 [12] [nM]	bioavailability [13] [%]	Activity (Cardiac atrium) [%]	Activity (Rattus norvegicus [5]) [%]	Activity (Rattus norvegicus [6]) [%]	Activity (Rattus norvegicus [7]) [g]	Activity (Rattus norvegicus [8]) [%]	Activity (Rattus norvegicus [9]) [%]	Activity (Rattus norvegicus [10]) [g]
CC(C)(Cc1ccc(Oc2ccc(C(N)=O)cn2)cc1)NC[C@H](O)COc1cccc2c1C1(CC1)C(=O)N2	76.8	6.6	35.2	58.3	–	–	–	13.2	–	–	–	–	–	–
CC(C)C1C(=O)Nc2cccc(OC[C@@H](O)CNC(C)(C)Cc3ccc(Oc4ccc(C(N)=O)cn4)cc3)c21 (stereo not given in full)	41.7	13.9	> 10000	> 10000	–	–	–	–	–	–	–	–	–	–
CC(C)(Cc1ccc(Oc2ccc(C(N)=O)cn2)cc1)NC[C@H](O)COc1cccc2c1C(Cc1ccccc1)(Cc1ccccc1)C(=O)N2	48.5	268	> 10000	> 10000	–	–	–	–	–	–	–	–	–	–
CC(C)(Cc1ccc(Oc2ccc(C(N)=O)cn2)cc1)NC[C@H](O)COc1cccc2c1C1(CCC1)C(=O)N2	71.2	17.6	> 10000	> 10000	–	–	–	14.8	–	–	–	–	–	–
CC(C)CC1C(=O)Nc2cccc(OC[C@@H](O)CNC(C)(C)Cc3ccc(Oc4ccc(C(N)=O)cn4)cc3)c21 (stereo not given in full)	49.4	14	> 10000	> 10000	–	–	–	–	–	–	–	–	–	–
CC(C)(Cc1ccc(Oc2ccc(C(N)=O)cn2)cc1)NC[C@H](O)COc1cccc2c1C1(CCCC1)C(=O)N2	66.3	10.6	> 10000	> 10000	–	–	–	8.6	–	–	–	–	–	–
CC1C(=O)Nc2cccc(OC[C@@H](O)CNC(C)(C)Cc3ccc(Oc4ccc(C(N)=O)cn4)cc3)c21 (stereo not given in full)	72.6	12	> 10000	> 10000	–	–	–	10.4	–	–	–	–	–	–
CC(C)(Cc1ccc(Oc2ccc(C(N)=O)cn2)cc1)NC[C@H](O)COc1cccc2c1C(C)(C)C(=O)N2	67.9	5.2	> 10000	> 10000	10	6.5	10	9.7	45	14	11.8	31	8	13.7

The next lines start with results.

Emax [1] [%]	EC50 [2] [nM]	EC50 [3] [nM]	EC50 [4] [nM]	bioavailability [11] [%]	EC50 [12] [nM]	bioavailability [13] [%]	Structure (SMILES)	Activity (Cardiac atrium) [%]	Activity (Rattus norvegicus [5]) [%]	Activity (Rattus norvegicus [6]) [%]	Activity (Rattus norvegicus [7]) [g]	Activity (Rattus norvegicus [8]) [%]	Activity (Rattus norvegicus [9]) [%]	Activity (Rattus norvegicus [10]) [g]
15.6	12.3	> 10000	> 10000	–	–	–	CC(C)(Cc1ccc(Oc2ccc(C(N)=O)cn2)cc1)NC[C@H](O)COc1cccc2c1C(Cc1ccccc1)C(=O)N2 (stereo not given in full)	–	–	–	–	–	–	–
50.5	24.4	> 10000	> 10000	–	–	–	CC(C)(Cc1ccc(Oc2ccc(C(N)=O)cn2)cc1)NC[C@H](O)COc1cccc2c1CC(=O)N2	19.5	–	–	–	–	–	–
41	8.3	> 10000	> 10000	–	–	–	CC(C)(Cc1ccc(Oc2ccc(C(N)=O)cn2)cc1)NC[C@H](O)COc1cccc2c1C1(CCCCC1)C(=O)N2	16	–	–	–	–	–	–
14.2	2.7	> 10000	> 10000	–	–	–	CCC1(CC)C(=O)Nc2cccc(OC[C@@H](O)CNC(C)(C)Cc3ccc(Oc4ccc(C(N)=O)cn4)cc3)c21	2	–	–	–	–	–	–
